Measurements taken from ChEMBL document CHEMBL1141029, “Allosteric inhibitors of Akt1 and Akt2: discovery of [1,2,4]triazolo[3,4-f][1,6]naphthyridines with potent and balanced activity” (Bioorg Med Chem Lett, 2009).
Each block holds one compound with its values, some of them ahead of it.

Legend:
Mus musculus [1] = experiment: Inhibition of Akt1 phosphorylation in lung of nude mouse xenografted with C33a cells at 70 mg/mL administered through mini-pump after 20 hrs by IP kinase assay; type: functional; conditions: in the assay text read “10 mg/mL” for “70 mg/mL”
[2] = target: Voltage-gated inwardly rectifying potassium channel KCNH2 (Homo sapiens, UniProt Q12809); experiment: Inhibition of human ERG expressed in HEK cells by competitive radioligand binding assay; type: cell-based, HEK293
Chain of Voltage-gated inwardly rectifying potassium channel KCNH2 (Q12809 whole entry): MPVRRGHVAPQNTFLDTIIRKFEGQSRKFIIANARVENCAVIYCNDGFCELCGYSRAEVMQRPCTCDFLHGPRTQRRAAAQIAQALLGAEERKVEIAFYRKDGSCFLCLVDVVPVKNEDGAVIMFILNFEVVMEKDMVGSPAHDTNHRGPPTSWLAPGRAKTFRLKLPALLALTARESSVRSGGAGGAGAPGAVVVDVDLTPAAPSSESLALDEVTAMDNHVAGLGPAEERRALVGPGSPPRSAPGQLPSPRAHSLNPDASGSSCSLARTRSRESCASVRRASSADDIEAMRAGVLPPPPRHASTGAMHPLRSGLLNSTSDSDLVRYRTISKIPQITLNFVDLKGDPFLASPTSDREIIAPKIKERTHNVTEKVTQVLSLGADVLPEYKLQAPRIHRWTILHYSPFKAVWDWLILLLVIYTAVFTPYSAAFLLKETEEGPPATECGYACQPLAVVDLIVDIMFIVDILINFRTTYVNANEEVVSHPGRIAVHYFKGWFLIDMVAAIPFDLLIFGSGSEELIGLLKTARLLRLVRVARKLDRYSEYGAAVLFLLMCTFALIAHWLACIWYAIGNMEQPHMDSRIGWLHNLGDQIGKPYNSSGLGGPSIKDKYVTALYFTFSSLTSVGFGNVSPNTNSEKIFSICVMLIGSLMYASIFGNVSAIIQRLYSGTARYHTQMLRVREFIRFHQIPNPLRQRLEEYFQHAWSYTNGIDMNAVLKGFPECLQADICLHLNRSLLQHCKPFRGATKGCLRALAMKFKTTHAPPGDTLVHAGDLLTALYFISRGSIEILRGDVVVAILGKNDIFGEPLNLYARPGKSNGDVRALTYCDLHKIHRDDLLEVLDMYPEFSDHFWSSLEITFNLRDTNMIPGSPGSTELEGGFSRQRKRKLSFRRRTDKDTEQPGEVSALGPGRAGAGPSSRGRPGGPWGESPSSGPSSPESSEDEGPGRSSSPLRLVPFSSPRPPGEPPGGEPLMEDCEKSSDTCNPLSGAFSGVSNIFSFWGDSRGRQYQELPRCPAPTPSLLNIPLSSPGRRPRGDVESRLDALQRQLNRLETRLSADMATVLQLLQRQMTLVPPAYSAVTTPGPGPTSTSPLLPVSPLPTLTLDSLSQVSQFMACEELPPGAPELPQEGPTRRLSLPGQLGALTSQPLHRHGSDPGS

[3] = Drug level in blood of nude mouse xenografted with […] at 10 mg/mL after 20 hrs; type: ADME, tissue-based; conditions: whole blood, read-out: Drug uptake
Mus musculus [4] = experiment: Inhibition of Akt2 phosphorylation in lung of nude mouse xenografted with C33a cells at 10 mg/mL administered through mini-pump after 20 hrs by IP kinase assay; type: functional
[5] = target: T1, Serine/threonine-protein kinase Sgk1 (Homo sapiens, UniProt O00141); experiment: Inhibition of SGK
T1 sequence (O00141 whole entry): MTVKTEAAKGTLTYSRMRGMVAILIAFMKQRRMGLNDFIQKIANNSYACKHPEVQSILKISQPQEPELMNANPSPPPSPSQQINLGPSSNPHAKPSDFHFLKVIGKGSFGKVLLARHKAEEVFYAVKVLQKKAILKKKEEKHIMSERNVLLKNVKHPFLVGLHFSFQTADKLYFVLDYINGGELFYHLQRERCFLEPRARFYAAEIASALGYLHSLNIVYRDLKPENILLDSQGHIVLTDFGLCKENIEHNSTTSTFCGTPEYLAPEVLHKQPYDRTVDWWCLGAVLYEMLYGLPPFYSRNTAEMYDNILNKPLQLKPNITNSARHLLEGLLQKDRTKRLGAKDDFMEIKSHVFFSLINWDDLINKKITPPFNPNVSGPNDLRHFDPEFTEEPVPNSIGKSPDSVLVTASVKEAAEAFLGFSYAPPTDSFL

[6] = target: T2, RAC-alpha serine/threonine-protein kinase (Homo sapiens, UniProt P31749); experiment: Inhibition of Akt1 by cell based assay
T2 sequence (P31749 whole entry): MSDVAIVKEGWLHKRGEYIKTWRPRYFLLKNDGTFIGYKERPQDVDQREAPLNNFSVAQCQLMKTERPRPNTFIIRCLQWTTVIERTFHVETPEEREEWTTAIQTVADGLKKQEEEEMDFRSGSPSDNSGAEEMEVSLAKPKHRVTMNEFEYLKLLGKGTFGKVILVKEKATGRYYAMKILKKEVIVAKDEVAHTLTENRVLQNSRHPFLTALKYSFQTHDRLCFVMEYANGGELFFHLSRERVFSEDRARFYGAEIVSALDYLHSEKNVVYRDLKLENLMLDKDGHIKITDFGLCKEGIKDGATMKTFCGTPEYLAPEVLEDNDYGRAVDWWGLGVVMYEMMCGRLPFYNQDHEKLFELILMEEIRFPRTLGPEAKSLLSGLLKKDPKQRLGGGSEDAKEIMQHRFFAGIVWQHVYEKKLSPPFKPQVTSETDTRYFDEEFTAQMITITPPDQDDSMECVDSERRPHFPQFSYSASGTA

[7] = target: T3, RAC-beta serine/threonine-protein kinase (Homo sapiens, UniProt P31751); experiment: Inhibition of Akt2 by cell based assay
T3 sequence (P31751 whole entry): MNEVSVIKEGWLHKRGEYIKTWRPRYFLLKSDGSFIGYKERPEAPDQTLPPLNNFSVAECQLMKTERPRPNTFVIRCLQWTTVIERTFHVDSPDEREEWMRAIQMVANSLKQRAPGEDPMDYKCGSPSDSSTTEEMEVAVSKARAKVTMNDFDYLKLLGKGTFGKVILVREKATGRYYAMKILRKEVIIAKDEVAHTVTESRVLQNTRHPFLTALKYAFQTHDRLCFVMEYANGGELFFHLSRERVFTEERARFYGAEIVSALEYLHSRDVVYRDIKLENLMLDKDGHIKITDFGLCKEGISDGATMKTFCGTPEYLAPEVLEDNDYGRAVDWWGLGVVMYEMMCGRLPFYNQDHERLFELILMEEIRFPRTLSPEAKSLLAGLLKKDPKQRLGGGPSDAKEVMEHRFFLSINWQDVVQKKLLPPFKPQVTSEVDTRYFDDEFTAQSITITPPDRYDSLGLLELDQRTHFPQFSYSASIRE

[8] = Inhibition of PKC
[9] = target: T3, RAC-beta serine/threonine-protein kinase; experiment: Inhibition of human cloned Akt2 expressed in Drosophila S2 cells by HTRF assay; type: cell-based
[10] = target: T2, RAC-alpha serine/threonine-protein kinase; experiment: Inhibition of human cloned Akt1 expressed in Drosophila S2 cells by HTRF assay; type: cell-based
[11] = Inhibition of PKA
[12] = Drug level in blood of nude mouse xenografted with […] at 70 mg/mL after 20 hrs; type: ADME, tissue-based; conditions: whole blood, read-out: Drug uptake
Method in brief: (§1)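 Nude mice bearing C33a cervical carcinoma tumours, 3 per concentration. Hydrochloride salt in 25% hydroxypropyl-b-cyclodextrin given by mini-pump at 8 µL/hr for 20 hrs, pump solution 70 or 18 mg/mL. Blood drawn for PK at 3, 6, 8, 11 and 20 h, so steady-state blood level is known. Euthanized at 20 h. Akt1 and Akt2 phosphorylation activity measured in lung as % inhibition.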

Mus musculus [13] = experiment: Inhibition of Akt2 phosphorylation in lung of nude mouse xenografted with C33a cells at 70 mg/mL administered through mini-pump after 20 hrs by IP kinase assay; type: functional; method in brief: as §1
[14] = Drug level in blood of nude mouse xenografted with […] at 18 mg/mL after 20 hrs; type: ADME, tissue-based; conditions: whole blood, read-out: Drug uptake; method in brief: as §1
Mus musculus [15] = experiment: Inhibition of Akt2 phosphorylation in lung of nude mouse xenografted with C33a cells at 18 mg/mL administered through mini-pump after 20 hrs by IP kinase assay; type: functional; method in brief: as §1
Mus musculus [16] = experiment: Inhibition of Akt1 phosphorylation in lung of nude mouse xenografted with C33a cells at 18 mg/mL administered through mini-pump after 20 hrs by IP kinase assay; type: functional; method in brief: as §1

Compound: O=c1[nH]ccc2nc(-c3ccc(CN4CCC(c5n[nH]c(-c6ccccn6)n5)CC4)cc3)c(-c3ccccc3)cc12
inhibition (INH) (Mus musculus [1]): 85%
IC50 [2]: 5610 nM
concentration at 20 h [3]: 3000 nM
inhibition (INH) (Mus musculus [4]): 4%

Compound: NC(=O)Nc1nnc2c3cc(-c4ccccc4)c(-c4ccc(CN5CCC(c6n[nH]c(-c7ccccn7)n6)CC5)cc4)nc3ccn12
IC50 [5]: > 50000 nM
IC50 [6]: 265 nM
IC50 [7]: 1210 nM
IC50 [8]: > 50000 nM
IC50 [9]: 24.1 nM
IC50 [10]: 8.5 nM
IC50 [11]: > 50000 nM

Compound: OCCNCc1nnc2c3cc(-c4ccccc4)c(-c4ccc(CN5CCC(c6n[nH]c(-c7ccccn7)n6)CC5)cc4)nc3ccn12
IC50 [5]: > 50000 nM
IC50 [6]: 41.8 nM
IC50 [7]: 251 nM
IC50 [8]: > 50000 nM
IC50 [9]: 77.9 nM
IC50 [10]: 17 nM
IC50 [11]: > 50000 nM

Compound: CN1CCN(Cc2nnc3c4cc(-c5ccccc5)c(-c5ccc(CN6CCC(c7n[nH]c(-c8ccccn8)n7)CC6)cc5)nc4ccn23)CC1
IC50 [5]: > 50000 nM
IC50 [6]: 62.5 nM
IC50 [7]: 376 nM
IC50 [8]: > 50000 nM
IC50 [9]: 55.1 nM
IC50 [10]: 9.9 nM
IC50 [11]: > 50000 nM

Compound: c1ccc(-c2cc3c(ccn4cnnc34)nc2-c2ccc(CN3CCC(c4n[nH]c(-c5ccccn5)n4)CC3)cc2)cc1
IC50 [5]: > 50000 nM
concentration at 20 h [12]: 1700 nM
inhibition (INH) (Mus musculus [13]): 35%
concentration at 20 h [14]: 1800 nM
IC50 [6]: 5 nM
IC50 [7]: 41 nM
IC50 [8]: > 50000 nM
inhibition (INH) (Mus musculus [15]): 41%
IC50 [2]: > 10000 nM
IC50 [10]: 4 nM
IC50 [11]: > 50000 nM
inhibition (INH) (Mus musculus [16]): 92%

The next lines start with results.

IC50 [5]: > 50000 nM
IC50 [6]: 17 nM
IC50 [7]: 108 nM
IC50 [8]: > 50000 nM
IC50 [9]: 10.4 nM
IC50 [10]: 10 nM
IC50 [11]: > 50000 nM
Compound: Sc1nnc2c3cc(-c4ccccc4)c(-c4ccc(CN5CCC(c6n[nH]c(-c7ccccn7)n6)CC5)cc4)nc3ccn12

IC50 [5]: > 50000 nM
IC50 [6]: 18.1 nM
IC50 [7]: 47.7 nM
IC50 [8]: > 50000 nM
IC50 [9]: 9.4 nM
IC50 [10]: 2.8 nM
IC50 [11]: > 50000 nM
Compound: Nc1nnc2c3cc(-c4ccccc4)c(-c4ccc(CN5CCC(c6n[nH]c(-c7ccccn7)n6)CC5)cc4)nc3ccn12

IC50 [5]: > 50000 nM
IC50 [6]: 27 nM
IC50 [7]: 168 nM
IC50 [8]: > 50000 nM
IC50 [9]: 6.7 nM
IC50 [10]: 2.6 nM
IC50 [11]: > 50000 nM
Compound: Oc1nnc2c3cc(-c4ccccc4)c(-c4ccc(CN5CCC(c6n[nH]c(-c7ccccn7)n6)CC5)cc4)nc3ccn12
IC50 [2]: 5310 nM

IC50 [5]: > 50000 nM
IC50 [6]: 113 nM
IC50 [7]: 483 nM
IC50 [8]: > 50000 nM
IC50 [9]: 10.5 nM
IC50 [10]: 26.7 nM
IC50 [11]: > 50000 nM
Compound: ClCc1nnc2c3cc(-c4ccccc4)c(-c4ccc(CN5CCC(c6n[nH]c(-c7ccccn7)n6)CC5)cc4)nc3ccn12
IC50 [2]: 2020 nM

IC50 [6]: 18.3 nM
IC50 [7]: 74.8 nM
IC50 [9]: 2.8 nM
IC50 [10]: 3.3 nM
Compound: Nc1nnc2c3cc(-c4ccccc4)c(-c4ccc(CN5CCC(n6cnc(-c7ccccn7)c6)CC5)cc4)nc3ccn12

IC50 [5]: > 50000 nM
IC50 [6]: 24.6 nM
IC50 [7]: 177 nM
IC50 [8]: > 50000 nM
IC50 [9]: 14.6 nM
IC50 [10]: 4.6 nM
IC50 [11]: > 50000 nM
Compound: Cc1nnc2c3cc(-c4ccccc4)c(-c4ccc(CN5CCC(c6n[nH]c(-c7ccccn7)n6)CC5)cc4)nc3ccn12
